From PMC3953455 (Molecular pharmaceutics, 2013) come the findings set out here.

Series [1] deals with T1, human UGT1A1 (Homo sapiens, UniProt P22309).
T1 sequence (P22309 26-533): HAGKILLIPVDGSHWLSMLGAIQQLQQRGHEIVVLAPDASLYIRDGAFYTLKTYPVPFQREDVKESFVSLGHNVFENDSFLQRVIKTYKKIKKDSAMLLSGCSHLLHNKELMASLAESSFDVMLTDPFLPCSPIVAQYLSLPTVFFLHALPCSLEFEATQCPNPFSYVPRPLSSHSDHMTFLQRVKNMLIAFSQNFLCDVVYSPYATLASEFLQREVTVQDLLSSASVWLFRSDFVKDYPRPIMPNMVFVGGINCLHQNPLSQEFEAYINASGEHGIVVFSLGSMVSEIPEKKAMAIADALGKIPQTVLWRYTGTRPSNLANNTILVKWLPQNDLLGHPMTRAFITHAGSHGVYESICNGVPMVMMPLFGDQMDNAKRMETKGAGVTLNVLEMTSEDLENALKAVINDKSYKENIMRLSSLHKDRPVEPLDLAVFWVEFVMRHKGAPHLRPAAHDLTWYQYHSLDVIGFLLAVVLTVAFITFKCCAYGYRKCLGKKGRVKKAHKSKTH
Put plainly: Mutual glucuronidation inhibition. The format is biochemical. As to conditions: for Ki: mixed-type inhibition; for type of inhibition of UGT1A1-mediated glucuronidation: best fit by R2 and AIC, Lineweaver-Burk plots; for decrease of apparent Vmax of glucuronidation versus control: substrate glucuronidation in presence of increasing 3,7,4′THF, up to 5 μM; for Vmax: n=3.

For series [2], the target named is T1, human UGT1A1. Briefly: Glucuronidation kinetics with expressed human UGT1A1 Supersomes. The format is in vitro ADME. The method in brief:
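Recombinant human UGT1A1 Supersomes (26.5~53.0 µg protein/mL final) with MgCl2 0.88 mM, saccharolactone 4.4 mM, alamethicin 0.022 mg/mL and UDPGA 3.5 mM (added last) in 50 mM potassium phosphate, pH 7.4. Test compound at 0–10 µM final. Incubated 37°C for 15~120 min, then stopped with acetonitrile/acetic acid. Glucuronide quantified by UPLC in triplicate. Rates were fitted to Michaelis-Menten, substrate-inhibition or Hill equations with 1/y weighting.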

Setting [3] is: Ki (inhibition of 3,7,4′THF-3-O-G formation), substrate 3,7,4′THF, 3-O-glucuronidation.
Where [4] appears, read: Ki (inhibition of 3,7,4′THF-7-O-G formation), substrate 3,7,4′THF, 7-O-glucuronidation.
The mark [5] stands for this setting: glucuronide formation in presence of 3,7,4′THF 0.313 μM.
Where [6] appears, read: glucuronide formation in presence of 3,7,4′THF 0.625 μM.
Where [7] appears, read: glucuronide formation in presence of 3,7,4′THF 1.25 μM.
The mark [8] stands for this setting: glucuronide formation in presence of 3,7,4′THF 5 μM.
The mark [9] stands for this setting: glucuronide formation, 3,7,4′THF 0 μM (absence of inhibitor).

Where only a bound is given, the exact number is not on record here.

For the compound `O=c1c(O)c(-c2ccc(O)cc2)oc2cc(O)ccc12` [3,7,4′THF, 3,7,4′-trihydroxyflavone], the Ki in series [1] (Ki (inhibition of glucuronidation of 3HF), substrate 3HF) was determined as 0.51 ± 0.15 µM; in series [1] (Ki (inhibition of glucuronidation of 7HF), substrate 7HF) it was 1.29 ± 0.33 µM. Further, the “type of inhibition of UGT1A1-mediated glucuronidation” value in series [1] is recorded as “mixed-type inhibition”. The “Ki of substrate inhibition” value in series [2] (substrate inhibition pattern of 3,7,4′THF in the absence of three MHFs) is on record as “approximately 1 μM”.
As to `O=C(O)[C@H]1O[C@@H](Oc2ccc(-c3oc4cc(O)ccc4c(=O)c3O)cc2)[C@H](O)[C@@H](O)[C@@H]1O` [3,7,4′THF-4′-O-G, 3,7,4′THF-4′-O-glucuronide], the “detection of glucuronide in UGT1A1 reaction mixtures” value in series [2] (3,7,4′THF incubated with human UGT1A1) is “not detected”.
For `O=c1c(O)c(-c2ccccc2)oc2ccccc12` [3HF, 3-Hydroxyflavone], the figures for the Ki in series [1] (setting [3]) and in series [1] (setting [4]) were 4.14 ± 1.24 µM and 9.04 ± 2.72 µM, respectively. For the same compound, in series [1], the “type of inhibition of UGT1A1-mediated glucuronidation” value is on record as “mixed-type inhibitors”. The “decrease of apparent Vmax of glucuronidation versus control” value (from here on “decrease”) in series [1] is at most 4.6 times.
Take `O=C(O)[C@H]1O[C@@H](Oc2c(-c3ccccc3)oc3ccccc3c2=O)[C@H](O)[C@@H](O)[C@@H]1O` [3HF-O-G, 3HF-O-glucuronide]: the Vmax in series [1] (setting [5]) turned out to be 1.63 ± 0.07 nmol/mg/min; in series [1] (setting [6]) it was 1.67 ± 0.03 nmol/mg/min; in series [1] (setting [7]), 2.05 ± 0.13 nmol/mg/min; in series [1] (setting [8]), 0.44 ± 0.16 nmol/mg/min; in series [1] (setting [9]), 2.00 ± 0.05 nmol/mg/min.
In series [1] (setting [3]), `O=c1cc(-c2ccc(O)cc2)oc2ccccc12` [4′HF, 4′-hydroxyflavone] registered a Ki of 3.66 ± 0.77 µM. For the same compound, affinity in series [1] (setting [4]) was put at a Ki of 6.22 ± 1.74 µM. Further, in series [1], the “type of inhibition of UGT1A1-mediated glucuronidation” value is recorded as “mixed-type inhibitors” and the “decrease” value is at most 5.0 times.
Consider `O=C(O)[C@H]1O[C@@H](Oc2ccc(-c3cc(=O)c4ccccc4o3)cc2)[C@H](O)[C@@H](O)[C@@H]1O` [4′HF-O-G, 4′HF-O-glucuronide], for which the Vmax in series [1] (setting [5]) came out at 0.63 ± 0.02 nmol/mg/min; in series [1] (setting [6]) it was 0.61 ± 0.02 nmol/mg/min; in series [1] (setting [7]), 0.58 ± 0.01 nmol/mg/min; in series [1] (setting [8]), 0.14 ± 0.01 nmol/mg/min; in series [1] (setting [9]), 0.68 ± 0.02 nmol/mg/min.
As to `O=c1cc(-c2ccccc2)oc2cc(O)ccc12` [7HF, 7-hydroxyflavone], in series [1] (setting [3]), affinity was put at a Ki of 1.77 ± 0.72 µM. In addition, in series [1] (setting [4]), the Ki worked out at 4.33 ± 1.6 µM. In series [1], the “type of inhibition of UGT1A1-mediated glucuronidation” value is listed as “mixed-type inhibitors” and the “decrease” value was at most 2.4 times.
In the case of `O=C(O)[C@H]1O[C@@H](Oc2ccc3c(=O)cc(-c4ccccc4)oc3c2)[C@H](O)[C@@H](O)[C@@H]1O` [7HF-O-G, 7HF-O-glucuronide], the Vmax is 1.27 ± 0.03 nmol/mg/min in series [1] (setting [5]); 1.16 ± 0.03 nmol/mg/min in series [1] (setting [6]); 0.99 ± 0.07 nmol/mg/min in series [1] (setting [7]); 0.59 ± 0.07 nmol/mg/min in series [1] (setting [8]); 1.40 ± 0.05 nmol/mg/min in series [1] (setting [9]).
